The record followed here is article PMC7032146 (Asian Journal of Pharmaceutical Sciences, 2018).

One assay relates to B16F10 cells. The experiment in a line: Cellular uptake of NR-loaded micelles. It counts as cell-based. Conditions: B16F10, flow cytometry, 1 h and 4 h. On the technique in general: A flow cytometer gives signals particle by particle.
Another assay deals with L929 cells. The experiment in a line: Cellular uptake of NR-loaded micelles. It counts as cell-based. The method, boiled down: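 L929 cells (CD44-negative) grown 24 h in DMEM with 10% FBS, then medium replaced with free fluorescent marker NR or micelles loaded with NR at 0.2% drug loading. Incubated at 37 °C for 1, 4 and 8 h, washed thrice with PBS, and viewed by fluorescent inverted microscope. For flow cytometry at 1 and 4 h, cells were PBS-washed, trypsinised, resuspended in PBS, and read at 560/620 nm.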

As to `CCN(CC)c1ccc2nc3c4ccccc4c(=O)cc-3oc2c1` [free NR, nile red], the “Intracellular NR concentrations, order” value with B16F10 cells is reported as “HA-SS-ATRA21/NR micelles > HA-ATRA20/NR micelles > free NR > HA-SS-ATRA21/NR micelles treated with free-HA”. The “Fluorescence intensity of NR (cellular uptake)” value with L929 cells (L929 (CD44-negative), fluorescent inverted microscope) is recorded as “highest”; in the assay with L929 cells (L929, flow cytometry, 1 h and 4 h), “highest”.
